Source: PubChem BioAssay AID623961 (The Scripps Research Institute Molecular Screening Center, 2012)
Activity calls are given as the source filed them.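 Rule for the calls: active = mean cell viability below 80%; inactive = the rest.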

Test system: Huh-7.5 Rluc-replicon viability, CellTiter-Glo ATP, 72 h
Assay: cytotoxicity in HCV replicon hepatoma cells, late-stage follow-up, cytotoxicity control for HCV NS3 helicase inhibitor project, cell-based, luminescence (AID 623961)
Conditions: at 10 µM; stronger effect = lower value
Procedure, shortened: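 System: Huh-7.5 human hepatoma cells harboring HCV Renilla luciferase replicon / Compound dosing: 10 µM single concentration, 0.5% DMSO / Schedule: cell attachment 4-5 h, compound exposure 72 h at 37 °C, 5% CO2 / Technique: ATP luminescence after 30 min lysis at 23 °C / Read-out: mean % viability / Buffer or medium: fresh growth medium at readout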

## Cc1ccc2nc(-c3ccc4nc(-c5ccc(NCc6ccccc6)cc5)sc4c3)sc2c1S(=O)(=O)O
  viability: 109% (inactive)

## Cc1ccc2nc(-c3ccc4nc(-c5ccc(NC(=O)c6ccc(Cl)c(Cl)c6)cc5)sc4c3)sc2c1S(=O)(=O)O
  viability: 114% (inactive)

## Cc1ccc2nc(-c3ccc4nc(-c5ccc(NC(=O)c6cccnc6)cc5)sc4c3)sc2c1S(=O)(=O)O
  viability: 113% (inactive)

## Cc1ccc2nc(-c3ccc4nc(-c5ccc(NC(=O)Nc6ccc(C(F)(F)F)cc6)cc5)sc4c3)sc2c1S(=O)(=O)O
  viability: 99% (inactive)

## Cc1ccc2nc(-c3ccc4nc(-c5ccc(NC(=O)c6cccc(C(F)(F)F)c6F)cc5)sc4c3)sc2c1S(=O)(=O)O
  viability: 122% (inactive)

## CCOc1ccc2nc(NC(=O)c3ccc4ncsc4c3)sc2c1
  viability: 3%

## CCN(CC)c1ccc(-c2nc3ccc(C)c(S(=O)(=O)O)c3s2)cc1
  viability: 99% (inactive)

## Cc1ccc2nc(-c3ccc(NC(=O)c4ccc(NC(=O)c5ccc(N)cc5)cc4)cc3)sc2c1S(=O)(=O)O
  viability: 112% (inactive)

## COc1cccc2c(=O)c3cc(Cl)cc(C(=O)Nc4cc(Cl)ccn4)c3[nH]c12
  viability: 79%

## Cc1ccc2nc(-c3ccc(NC(=O)c4ccc(N)cc4)cc3)sc2c1S(=O)(=O)O
  viability: 103% (inactive)

## Cc1ccc2nc(-c3ccc4nc(-c5ccc(NC(=O)c6ccc(N(C)C)cc6)cc5)sc4c3)sc2c1S(=O)(=O)O
  viability: 94% (inactive)

## O=C(CCCCCCC(=O)Nc1ccc(-c2nc3ccccc3[nH]2)cc1)Nc1ccc(-c2nc3ccccc3[nH]2)cc1
  viability: 31%

## CCN(CC)c1ccc(-c2nc3ccc(-c4nc5ccc(C)c(S(=O)(=O)O)c5s4)cc3s2)cc1
  viability: 96% (inactive)

## COC(=O)c1ccc(C(=O)Nc2ccc(-c3nc4ccc(-c5nc6ccc(C)c(S(=O)(=O)O)c6s5)cc4s3)cc2)cc1
  viability: 101% (inactive)

## Cc1ccc2nc(-c3ccc(NC(=O)c4ccc(C(F)(F)F)cc4)cc3)sc2c1S(=O)(=O)O
  viability: 102% (inactive)

## Cc1ccc2nc(-c3ccc(NC(=O)c4ccc(NC(=O)c5ccccc5)cc4)cc3)sc2c1S(=O)(=O)O
  viability: 115% (inactive)

## Cc1ccc2nc(-c3ccc(NC(=O)c4ccc(NC(=O)c5ccc(C(F)(F)F)cc5)cc4)cc3)sc2c1S(=O)(=O)O
  viability: 97% (inactive)

## Cc1ccc2nc(-c3ccc4nc(-c5ccc(NC(=O)c6ccc(NC(=O)OCC7c8ccccc8-c8ccccc87)cc6)cc5)sc4c3)sc2c1S(=O)(=O)O
  viability: 92% (inactive)

## Cc1ccc2nc(-c3ccc(NC(=O)c4ccc(NC(=O)Nc5ccccc5)cc4)cc3)sc2c1S(=O)(=O)O
  viability: 113% (inactive)

## Cc1ccc2nc(-c3ccc4nc(-c5ccc(NC(=O)c6ccccc6C(F)(F)F)cc5)sc4c3)sc2c1S(=O)(=O)O
  viability: 112% (inactive)

## Cc1ccc2nc(-c3ccc4nc(-c5ccc(NC(=O)c6cc(C(F)(F)F)cc(C(F)(F)F)c6)cc5)sc4c3)sc2c1S(=O)(=O)O
  viability: 122% (inactive)

## Cc1ccc2nc(-c3ccc4nc(-c5ccc(NC(=O)c6ccc(F)cc6)cc5)sc4c3)sc2c1S(=O)(=O)O
  viability: 94% (inactive)

## Cc1ccc2nc(-c3ccc4nc(-c5ccc(NC(=O)c6cc(F)cc(C(F)(F)F)c6)cc5)sc4c3)sc2c1S(=O)(=O)O
  viability: 113% (inactive)

## Cc1ccc2nc(-c3ccc(NC(=S)Nc4ccccc4Br)cc3)sc2c1
  viability: 39%

## Cc1ccc2nc(-c3ccc4nc(-c5ccc6nc(-c7ccc(N)cc7)sc6c5)sc4c3)sc2c1S(=O)(=O)O (tested in a mixture with another compound)
  viability: 98% (inactive)
